Screening data deposited in PubChem BioAssay by several laboratories.
Bim-Bcl-W – disrupts Bim peptide binding to human Bcl-W | inhibition, % at 10 µM | bead-based flow cytometry | AID 952 | Q92843 | actives 0.02% (n = 190,000);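 further: 0% = bound tracer without compound and 100% = peptide blocker; higher means less fluorescent Bim peptide bound to Bcl-W beads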
Bfl-1 Bim block – inhibitors of Bim-Bfl-1 interaction, human; Bead-based flow cytometry, Bim-Bfl-1 binding inhibition; actives 0.12% (n = 190,000); AID 1008; inhibition, % at 10 µM; Q16548;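 further: 0% = wells without compound plus tracer and 100% = blocker peptide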
Bim-Bcl-2 – disrupts Bim peptide binding to human Bcl-2 | P10415 | Bead-based flow cytometry, Bim peptide-Bcl-2 binding | inhibition, % at 10 µM | actives 0.06% (n = 190,000); in the data active means inhibition above about 40%;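 further: 0% = no compound wells with probe peptide and 100% = reference peptide inhibitor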
Target sequence (P10415 whole entry, looked up): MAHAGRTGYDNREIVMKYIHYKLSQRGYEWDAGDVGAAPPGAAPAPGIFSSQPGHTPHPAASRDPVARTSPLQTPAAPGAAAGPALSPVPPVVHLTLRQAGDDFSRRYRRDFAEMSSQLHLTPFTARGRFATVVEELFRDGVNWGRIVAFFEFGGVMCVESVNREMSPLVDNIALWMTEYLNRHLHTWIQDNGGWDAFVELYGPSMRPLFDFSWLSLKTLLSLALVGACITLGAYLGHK
Bcl-B Bim block – disrupts Bim peptide binding to human Bcl-B; bead-based flow cytometry; inhibition, % at 10 µM; actives 0.073% (n = 190,000);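 further: 0% = tracer peptide without compound and 100% = reference inhibitor peptide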
Target sequence (Q9HD36 whole entry, looked up): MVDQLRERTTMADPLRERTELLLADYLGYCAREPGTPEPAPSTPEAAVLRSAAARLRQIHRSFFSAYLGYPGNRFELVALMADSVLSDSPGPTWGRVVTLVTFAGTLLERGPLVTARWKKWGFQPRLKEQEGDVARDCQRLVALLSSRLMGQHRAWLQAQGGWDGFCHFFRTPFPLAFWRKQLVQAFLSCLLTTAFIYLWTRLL
MDM2 E3 inh – blocks human Mdm2 ubiquitin ligase activity; signal enhancement, % at 5 µM; AID 1230; actives 0.11% (n = 210,000); cell-based MDM2 ubiquitination luciferase reporter, 2 h; 0 = plate control, 100 = twice control, blank-subtracted; Q00987;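 active means signal enhancement of 30% or more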;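 further: luminescence tracks abundance of the self-degrading MDM2-luciferase fusion protein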
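Test system: mammalian cells stably expressing self-ubiquitinating, self-degrading MDM2 E3–luciferase fusion; Amount: 2000 cells in each well; Medium: DMEM; Schedule: 4 h settle plus 2 h compound, 37 °C; Technique: SteadyLite luciferase luminescence after 15 min room-temperature reagent incubation; Benchmarks: plate control and blank wells.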
Bim-Bcl-XL – inhibitors of Bim-Bcl-XL interaction, human; Bim peptide-Bcl-XL binding, bead flow cytometry, fluorescence; inhibition, % at 10 µM; actives 0.04% (n = 190,000); AID 1007
The depositor's hits bear a star; . = no result given. Shown are actives, neighbours in structure and some others; about 0.27% of the full set was active somewhere. Unless noted, no stated cut-off is given here; in the data, active means inhibition above about 40%.

SMILES	Bim-Bcl-W	Bfl-1 Bim block	Bim-Bcl-2	Bcl-B Bim block	MDM2 E3 inh	Bim-Bcl-XL
COc1ccccc1-c1cc(C(F)(F)F)nc(S(=O)(=O)CCCC(=O)NC(C)C)n1	3	2	4	1	-12	0
O=C1CSC(c2cccs2)N1c1ccccc1 (configuration not stated)	-1	0	1	1	-16	0
O=C(NCCc1ccccc1)C1CCN(S(=O)(=O)N2CCCCCC2)CC1	0	7	1	2	-8	3
N#Cc1c(-c2ccncc2)c2c([nH]c1=S)CCCC2	0	2	-2	-9	-17	0
COc1ccc(CC(=O)Nc2cccc(S(=O)(=O)N3CCCCCC3)c2)cc1OC	0	-4	-10	-4	-38	-3
CC(C)=C1C(=O)NN(c2cccc(Cl)c2)C1=O	-2	4	2	0	-4	-9
NS(=O)(=O)c1ccc(CCNC(=O)c2ccc3ccccc3n2)cc1	0	-2	0	-1	1	2
Cc1cc(=O)[nH]c(/N=C(\N)Nc2ccc(SC(F)F)cc2)n1	0	-4	-1	-4	-11	-3
CCOC(=O)N1C/C(=C\c2ccccc2)C(=O)/C(=C/c2ccccc2)C1	.	.	.	.	46*	.
Cc1cc(NC(=O)c2ccccc2F)on1	1	0	0	8	-1	0
CCC(=O)OCCNc1cc(Sc2nc3ccccc3s2)c2nonc2c1[N+](=O)[O-]	9	54*	2	6	-21	3
COc1ccc(-c2cc(C(F)(F)F)nc(SCC(=O)NCc3cnn(C)c3C)n2)cc1OC	-4	1	0	-7	35*	-1
c1ccc(N2CCN(c3ccccc3)C2c2cccs2)cc1	4	-13	-5	-6	36*	-3
CCOC(=O)c1cc2c(=O)n3cccc(C)c3nc2n(Cc2ccco2)c1=NC(=O)c1cccnc1	20	40*	14	12	-7	9
COc1ccc(CCN2C(=NC(=O)C(C)C)SC3CS(=O)(=O)CC32)cc1OC (configuration not stated)	.	.	.	.	-11	.
CCOC(=O)C1(Cc2cccc(OC)c2)CCN(Cc2cnc(C)s2)CC1	-2	-5	-3	-3	-7	-2
CC1=NN(c2ccc(C)cc2)C(=O)/C1=C\C=C\c1ccccc1	-2	0	-3	-10	52*	-9
CC1(C)CC(=O)C2=C(C1)Nc1nc(SCCN3CCOCC3)[nH]c(=O)c1C2c1cccs1 (configuration not stated)	1	1	4	0	31*	-5
CC(=O)NC1C(=O)N=C(SCC(=O)NC(C)c2ccccc2)NC1=O (configuration not stated)	0	1	2	2	34*	1
CCOC(=O)c1ccc(NC(=O)CSCCC(=O)O)cc1	62*	50*	90*	84*	-15	61*
Cc1ccc(NC2=C(NC(=O)c3ccccc3)C(=O)c3ccccc3C2=O)cc1Cl	23	50*	13	0	-9	1
CCn1c(=O)n(CC(=O)Nc2cccc(OC)c2)c(=O)c2ccccc21	-1	-10	-5	-5	10	0
COCCCN(CC(=O)Nc1ccc(N2CCOCC2)cc1)S(=O)(=O)c1ccccc1	-1	-4	-2	-2	-3	-1
Clc1ccc2c(N/N=C/c3cccc(Br)c3)ccnc2c1	13	33	37	29	-7	0
Cc1ccc2c(c1)c1ccc3c(c1n2C)C(=O)C=CC3=O	.	.	.	.	40*	.
SMILES	Bim-Bcl-W	Bfl-1 Bim block	Bim-Bcl-2	Bcl-B Bim block	MDM2 E3 inh	Bim-Bcl-XL
O=[N+]([O-])c1ccc(-c2cnc(SCc3ccccc3Cl)[nH]2)cc1	12	59*	80*	81*	4	14
CCCCC(C(=O)OCC)C(N)Cc1ccc(F)cc1 (configuration not stated)	24	7	58*	76*	-10	83*
FC(F)(F)c1ccc(-c2noc(CN3CCCN(C4CCCCC4)CC3)n2)cc1	1	3	1	1	-13	-2
CC(C)(C)c1cc(C(=O)NCCN2CCCC2)cc(C(C)(C)C)c1	-1	-2	-2	0	-12	-2
O=C(COC(=O)c1ccccc1C(=O)c1ccc(Cl)c([N+](=O)[O-])c1)NC1CCCCCC1	0	-2	-2	0	33*	-3
CC(C)N(C(=O)COC(=O)c1ccccc1C(=O)c1ccc(Cl)c([N+](=O)[O-])c1)C(C)C	-2	-5	-1	-4	-9	-3
O=C(NC(=S)Nc1cccc(C(F)(F)F)c1)c1csnn1	-2	-6	-6	-4	-7	-4
O=C1Nc2ccc([N+](=O)[O-])cc2OC1CCN1CCN(Cc2ccc3c(c2)OCO3)CC1 (configuration not stated)	-2	47*	72*	73*	-25	0
CSc1nnnn1-c1ccc(C)c(Cl)c1	-6	0	-2	-8	-4	-7
Cn1c(CCNC(=O)C2CCCCC2)nc2cc(NC(=O)c3cccs3)ccc21	8	59*	91*	86*	-16	15
CC(C)(C)C(=O)OCc1cn(-c2ccccc2)nn1	0	1	-2	0	-8	1
O=C(Nc1ccccc1)c1ccc2nc(-c3ccco3)c(-c3ccco3)nc2c1	27	45*	15	5	.	8
CCC1=C(OC(=O)N(CC)CC)N2C(=O)OC(=NCC3CC3)[C@]2(C)[C@H]2C1=CC[C@H]1C(=O)N(CC)C(=O)[C@H]12	.	.	.	.	1	.
Cc1cc(C)nc(S/C=C/C(=O)c2ccccc2F)n1	.	.	.	.	39*	.
COc1ccc(NC(=O)/C(C#N)=C/c2c(C)nn(-c3ccc(F)cc3)c2Cl)cc1Cl	20	42*	32	29	-5	32
C=CCOc1ccc(Br)cc1CNCCCN1CCOCC1	0	0	3	-3	3	2
COc1cc(/C=N/Nc2nn3cnnc3c3ccccc23)ccc1O	27	3	8	27	-58	42*
O=C(NCCCO)c1ccc2nc(-c3ccco3)c(-c3ccco3)nc2c1	29	52*	22	3	-6	12
Cc1[nH]c2ccc(Cl)cc2c(=O)c1CN1CCCC1	0	-6	-3	-4	35*	-5
CN(C)/C=C/C(=O)c1ccc(C(F)(F)F)cc1F	23	22	74*	89*	-3	94*
COc1cc(C=Nc2cccc(C)c2)c(O)c([N+](=O)[O-])c1	23	42*	44*	58*	-6	30
O=C(O)c1ccc(NC2=C(Cl)C(=O)c3ccccc3C2=O)cc1	.	.	.	.	-12	.
CN1CCN(C(=S)NC(=O)c2ccc(S(=O)(=O)N3CCOCC3)cc2)CC1	-2	9	-5	-27	-28	-7
CC(C)c1ccc(C2CC(c3ccc(Br)cc3)=NN2C(N)=S)cc1 (configuration not stated)	-3	-2	-1	66*	7	-3
O=C(Nc1ccc2nc(-c3ccco3)c(-c3ccco3)nc2c1)N1CCN(c2ccccn2)CC1	28	53*	25	1	-9	12
Nc1nc(-c2ccco2)nn1S(=O)(=O)c1ccc(Cl)cc1	0	2	0	-9	-10	-2
O=S1(=O)N=C(N(CCO)/N=C/c2ccncc2)c2ccccc21	30	7	12	23	-4	40*
